Rows were chosen to be rich in hits. Some 2.6% of all compounds tested hit in one or more screens of this group.
Platelet DG rel: modulates dense granule release in human platelets; human platelet-rich plasma, SFLLRN dense granule ATP release, luminescence; inhibition, %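 (compounds screened at 7.5 µM in platelet-rich plasma)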; 300,000 compounds, 0.22% hits; AID 1663;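 active = mean replicate score, as percent of positive control, at or above 50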
TAAR1 ag: agonists of human TAAR1 | activation, % at 3 µM | CHO RD-HGA16 TAAR1, Fluo-8 calcium fluorescence; vehicle wells 0%, saturating PEA agonist 100% | Q96RJ0 | 360,000 compounds, 0.99% hits | AID 624467;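 active = activation above the mean activation of all test compounds in the run plus 3 SD, cut at about 38% in these data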
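Test system: RD-HGA16 (CHO) cells co-expressing Gα16 and hTAAR1 / Benchmarks: DMSO vehicle as 0%, PEA at EC100 as 100% / Repeats: no replicates (n 1) / Measure: % activation from peak over basal fluorescence ratio, DMSO-to-PEA scaled / Timing: 17-24 h plating, Fluo-8 75 min 37 °C, 30 min RT / Technique: kinetic Fluo-8 calcium fluorescence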
VLA-4 inh: inhibition in a human VLA-4 binding assay | 330,000 compounds, 0.2% hits | VLA-4 expressing cells, ligand binding flow cytometry | inhibition, % (about 7 µM as worked out from the volumes in the protocol); in the data active = inhibition above about 50%
Target sequence (P13612 whole entry, looked up): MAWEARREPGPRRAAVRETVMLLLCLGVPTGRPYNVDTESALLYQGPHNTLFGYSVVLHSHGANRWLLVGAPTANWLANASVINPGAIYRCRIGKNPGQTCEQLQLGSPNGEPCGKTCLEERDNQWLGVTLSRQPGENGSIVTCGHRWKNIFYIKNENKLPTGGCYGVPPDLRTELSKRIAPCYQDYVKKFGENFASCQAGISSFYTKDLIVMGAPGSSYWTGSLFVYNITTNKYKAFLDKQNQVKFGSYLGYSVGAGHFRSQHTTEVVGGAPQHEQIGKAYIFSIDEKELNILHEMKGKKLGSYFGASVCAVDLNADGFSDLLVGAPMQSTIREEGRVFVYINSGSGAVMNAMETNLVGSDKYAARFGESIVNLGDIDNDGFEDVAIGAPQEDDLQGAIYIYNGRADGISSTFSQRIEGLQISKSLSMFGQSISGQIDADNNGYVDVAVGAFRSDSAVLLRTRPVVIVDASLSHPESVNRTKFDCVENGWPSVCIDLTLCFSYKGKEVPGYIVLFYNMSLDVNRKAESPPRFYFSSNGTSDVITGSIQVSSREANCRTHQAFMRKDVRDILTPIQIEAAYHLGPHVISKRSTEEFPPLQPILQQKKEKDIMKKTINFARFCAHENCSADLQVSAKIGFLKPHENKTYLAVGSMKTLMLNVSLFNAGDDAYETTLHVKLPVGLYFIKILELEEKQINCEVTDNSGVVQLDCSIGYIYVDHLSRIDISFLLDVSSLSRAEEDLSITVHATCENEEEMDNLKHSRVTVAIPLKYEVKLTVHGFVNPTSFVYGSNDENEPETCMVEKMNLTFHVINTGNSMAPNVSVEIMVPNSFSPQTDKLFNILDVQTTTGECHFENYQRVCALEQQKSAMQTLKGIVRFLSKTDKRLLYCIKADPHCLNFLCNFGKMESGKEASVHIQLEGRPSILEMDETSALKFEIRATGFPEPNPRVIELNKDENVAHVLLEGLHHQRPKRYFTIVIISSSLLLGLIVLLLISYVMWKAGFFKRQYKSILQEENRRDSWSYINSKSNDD
Rce1 inh: yeast Ras-converting enzyme inhibition | 290,000 compounds, 0.27% hits | yeast membranes, quenched prenylated peptide cleavage fluorescence | calls only;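 active = fall in fluorescence gain of 50% or more versus controls, with final raw signal at or below 3038400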;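 also: plate controls were neutral control wells for no effect and wells lacking membranes for full effect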
TAAR1 antagonist: human TAAR1 antagonism; CHO RD-HGA16 TAAR1, Fluo-8 calcium fluorescence, antagonist; inhibition, % at 3 µM; Q96RJ0; 360,000 compounds, 1.5% hits;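 active = inhibition above a per-plate cutoff, the mean inhibition of test compounds on that plate plus 3 SD, cut at about 49% in these data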;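 also: 0% = DMSO plus EC80 beta-PEA response and 100% = DMSO alone without agonist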
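Material: RD-HGA16 CHO cells with stable hTAAR1 and Gα16; Dosing: single nominal final test compound concentration of 3 µM; Schedule: seeding 17-24 h prior, 75-min 37 °C, 30-min RT dye loading; Detection: kinetic Fluo-8 calcium fluorescence measurement; Measure: % inhibition from peak post-agonist over basal fluorescence ratio; Benchmarks: vehicle and agonist controls.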
* marks the source's active call; other numbers are inactive results; i = inactive; . = no result shown; + = active, no number.

SMILES | Platelet DG rel | TAAR1 ag | VLA-4 inh | Rce1 inh | TAAR1 antagonist
CC(C)C[C@H]1CN=C(Nc2ccccc2)N1CC1CCCC1 | -4 | 7 | -4 | i | -8
CCOC(=O)c1c(C)[nH]c(C(=O)C(C)OC(=O)c2oc3ccccc3c2COC)c1C (centres undefined) | 73* | . | -5 | i | .
COc1cc(-c2cc(C(=O)N3CCCCCC3)c3ccccc3n2)cc(OC)c1OC | . | 8 | . | . | 24
C/C(=N\Nc1ccc([N+](=O)[O-])cc1)c1ccc(-n2nncc2C)cc1 | -5 | 15 | -4 | i | 57*
O=C(c1coc2ccc(O)c(CN3CCOCC3)c12)C1CC1 | -2 | 10 | 8 | i | -17
O=C(NCc1ccccc1)C(C1CC1)n1c(=O)c(-c2cc3ccccc3[nH]2)nc2ccccc21 (centres undefined) | . | 1 | . | . | -2
CC(Sc1ncccn1)C(=O)N1CCc2ccccc21 (centres undefined) | . | 0 | . | . | -13
Cc1ccc(N2CC(C(=O)NNC(=O)c3ccc(F)cc3)CC2=O)cc1 (centres undefined) | . | -2 | 5 | . | 8
Nc1nnc(SCC(=O)OCC(=O)Nc2ccc(Br)cc2)s1 | -3 | 44* | 3 | i | 1
O=c1c2cc(F)ccc2sn1-c1ccccc1Cl | . | 32 | . | . | -14
COc1ccc(N2C(=O)c3ccccc3NC(=O)C2C(=O)Nc2ccc3c(c2)OCCO3)cc1 (centres undefined) | . | 4 | . | . | 1
COc1ccc(C(C(=O)NCc2ccccc2)N(Cc2ccco2)C(=O)c2snc(C(N)=O)c2N)cc1 (centres undefined) | -13 | 17 | -5 | i | 64*
Cc1ccc(Cl)cc1NC(=O)COC(=O)CSc1ccccc1 | . | 0 | 17 | . | -11
CCc1c(C(=O)N/N=C/c2cccs2)nnn1-c1nonc1N | -10 | 21 | 9 | i | -14
COc1ccccc1NC(=S)N1CCN(c2ccccn2)CC1 | -2 | 1 | -15 | i | -12
CC(Oc1ccc(F)cc1)C(=O)Nc1ccc(S(=O)(=O)NC2=NCCCCC2)cc1 (centres undefined) | . | 44* | 0 | . | 20
CCn1c(O)c(/C=N/N=C/c2ccc(OC)cc2)c2cc(C3=NNC(=O)CC3)ccc21 | -2 | 1 | -3 | i | -6
COC(=O)/C=c1\[nH]c2nnc(C)n2c1=O | 4 | 3 | 2 | + | -7
CCCCCCCCCCC[N+](C)(C)CC/C=C1/c2ccccc2Sc2ccc(Cl)cc21 | 13 | . | -50 | + | .
OCCN1CCN(CC(O)COC(c2ccc(F)cc2)c2ccc(F)cc2)CC1 (centres undefined) | -3 | 0 | 9 | i | -10
Clc1ccc(Nc2nnc(-c3ccc4c(c3)OCO4)o2)cc1 | . | 1 | . | . | 4
CS(=O)(=O)n1nc(OC(=O)c2cccs2)cc1N | 5 | 11 | . | i | -11
Cn1nc(C(=O)Nc2nc3ccc(S(C)(=O)=O)cc3s2)ccc1=O | 53* | 8 | 2 | i | -5
Cc1nc2ccccc2c(N)c1C(=O)/C=C/c1ccccc1 | -13 | 41* | 2 | i | 8
CSCCNCc1c(C(=O)N2CCOCC2)nc2c(C)cccn12 | -5 | 0 | 7 | i | -4
SMILES | Platelet DG rel | TAAR1 ag | VLA-4 inh | Rce1 inh | TAAR1 antagonist
C=C(C)C1(O)OC(=O)C=C1OC (centres undefined) | -5 | 1 | 38 | + | -23
CCOC(=O)CCc1nc2ccccc2[nH]1 | -3 | 0 | 6 | i | -5
CC(C)c1c(C(=O)N/N=C/c2ccc(OCc3ccc(F)cc3)cc2)nnn1-c1nonc1N | -6 | 3 | 9 | i | -7
CCOC(=O)C1CCCN(CC(O)COc2ccc(OC)cc2C(C)(C)C)C1 (centres undefined) | 8 | 39* | 6 | i | 48
NC(c1csc(Nc2cc(Oc3ccccc3)ncn2)n1)C1CCCCC1 (centres undefined) | . | 43* | . | . | -4
C=CC[C@H]1CC(C)=C[C@H](CC=C)N1C(=O)c1cc(COc2ccccc2SC)on1 | -8 | 1 | -38 | i | 53*
Cc1cc(N2CCOCC2)n2cc(-c3ccccc3)nc2n1 | -12 | 1 | 2 | + | -14
COc1ccc(CNC(=O)c2cc(S(=O)(=O)N3CCCCC3)ccc2N2CCOCC2)cc1OC | . | 8 | . | . | -6
COc1ccc(-c2cc(C(=O)N3CCCC(C(F)(F)F)C3)c3ccccc3n2)cc1OC (centres undefined) | 9 | 14 | -7 | i | 50*
Cc1cccc(-c2cc(C(=O)NCc3ccccn3)c3ccccc3n2)c1 | 3 | 11 | 16 | i | 53*
O=S(c1ccc2ccccc2c1)c1cnns1 (centres undefined) | . | 55* | 3 | . | -7
C=CCNc1oc(/C=C/c2ccccc2)nc1C#N | -4 | 0 | -7 | + | 18
CC(Oc1cccc(Cl)c1)C(=O)Nc1ccc(S(=O)(=O)N(C)C2CCN(C)CC2)cc1 (centres undefined) | . | 42* | 10 | . | 11
COc1ccccc1C(=O)Nc1ccc2c(c1)CCCN2C(=O)c1ccccc1 | 54* | 2 | 3 | i | 25
CC1CCCC(NC(=O)CCS(=O)(=O)c2cc3c(cc2Cl)NC(=O)CO3)C1C (centres undefined) | -24 | 8 | 15 | i | -14
CC1(c2ccc([N+](=O)[O-])cc2)NC(=O)N(CC(=O)Nc2cccnc2Cl)C1=O (centres undefined) | -3 | 57* | 13 | i | 21
CSc1ccccc1NC(=O)CN1CCN(c2ccccn2)CC1 | 3 | 5 | -5 | i | 5
O=C(Cc1ccccc1[N+](=O)[O-])OCc1cccc([N+](=O)[O-])c1 | -4 | . | 2 | i | .
O=[N+]([O-])c1ccc(-c2cnc(SC(c3ccccc3)c3ccccc3)[nH]2)cc1 | -13 | 0 | -1 | + | 38
CSc1ccc(S(=O)(=O)Nc2ccc(F)cc2)cc1 | -4 | 39* | 11 | i | 23
COc1ccc(NC(=O)c2cc(-c3cc(OC)c(OC)c(OC)c3)nc3ccccc23)cc1OC | -5 | 14 | -6 | i | 55*
Cn1c(COc2ccccc2O)[n+](C)c2ccccc21 | . | 0 | -9 | i | 0
COc1cccc(-c2nc3ccc(O)cc3c(=O)o2)c1 | 52* | 6 | 3 | . | -3

Screening results from PubChem.
